Key:
Plasmodium falciparum [1] = test: Antiplasmodial activity against chloroquine resistant Plasmodium falciparum INDO infected in human erythrocytes assessed as inhibition of parasite growth incubated for 72 hrs by SYBR green I staining based fluorescence plate reader analysis; assay type: functional, organism-based; conditions: Erythrocyte
In short: (§1)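 Pf3D7 or PfINDO was cultured in O+ human erythrocytes at 37 °C under 5% O2/5% CO2/90% N2 and ring-synchronised with 5% sorbitol. Cultures were exposed to 0–100 μM in triplicate for 72 h, with final DMSO 0.4%. After SYBR Green I lysis buffer (1 h, dark, 37 °C), fluorescence was read at 485/530 nm. Chloroquine-well counts were subtracted as background, and IC50 was obtained by non-linear regression.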

Plasmodium falciparum [2] = test: Antiplasmodial activity against chloroquine resistant Plasmodium falciparum INDO infected in human erythrocytes assessed as inhibition of parasite growth at 100 uM incubated for 72 hrs by SYBR green I staining based fluorescence plate reader analysis relative to control; assay type: functional; conditions: Erythrocyte
In short: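 Single-concentration screen at 100 μM against PfINDO, triplicate wells, 72 h. Final DMSO was 0.4%. Growth was read by SYBR Green I lysis (excitation 485, emission 530 nm) and expressed relative to untreated culture, taken as 100% growth.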

[3] = Resistance index, ratio of IC50 of chloroquine resistant Plasmodium falciparum INDO to chloroquine sensitive Plasmodium falciparum 3D7; assay type: functional
In short: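 Resistance index = IC50 against PfINDO / IC50 against Pf3D7. Both IC50s came from 72 h SYBR Green I assays.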

[4] = Cytotoxicity against human Huh-7 cells assessed as reduction in cell viability incubated for 24 hrs by MTT assay; assay type: toxicity, cell-based
[5] = Cytotoxicity against human HEK293 cells assessed as reduction in cell viability incubated for 24 hrs by MTT assay; assay type: toxicity, cell-based
[6] = Selectivity index, ratio of CC50 for human Huh-7 cells to IC50 for antiplasmodial activity against chloroquine resistant Plasmodium falciparum INDO infected in human erythrocytes; assay type: toxicity, cell-based; conditions: read-out: Ratio CC50/IC50
In short: (§2)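 Selectivity index = CC50 / PfINDO IC50. CC50 came from MTT assays: 10^4 HEK293 or HUH7 cells per well, seeded overnight and exposed to 0–100 μM for 24 h, then MTT for 4 h at 37 °C with formazan dissolved in DMSO and read at A570. Controls were 0.8% DMSO (full growth) and 10% DMSO (zero growth).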

Plasmodium falciparum [7] = test: Antiplasmodial activity against chloroquine sensitive Plasmodium falciparum 3D7 infected in human erythrocytes assessed as inhibition of parasite growth incubated for 72 hrs by SYBR green I staining based fluorescence plate reader analysis; assay type: functional, organism-based; conditions: 3D7, Erythrocyte; in short: as §1
Plasmodium falciparum [8] = test: Antiplasmodial activity against chloroquine sensitive Plasmodium falciparum 3D7 infected in human erythrocytes assessed as inhibition of parasite growth at 100 uM incubated for 72 hrs by SYBR green I staining based fluorescence plate reader analysis relative to control; assay type: functional; conditions: 3D7, Erythrocyte
In short: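 Pf3D7 grown in O+ human erythrocytes at 4% haematocrit, Albumax (0.05%)-RPMI, 37 °C, 5% O2/5% CO2/90% N2, sorbitol-synchronised at ring stage. Single-point screen at 100 μM, final DMSO 0.4%, triplicate wells, 72 h. Read-out by SYBR Green I lysis buffer (Tris pH 7.5, EDTA, saponin, Triton X-100), 1 h dark at 37 °C, ex 485/em 530 nm. Growth expressed relative to untreated culture.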

[9] = Selectivity index, ratio of CC50 for human HEK293 cells to IC50 of chloroquine resistant Plasmodium falciparum INDO infected in human erythrocytes; assay type: toxicity, cell-based; conditions: read-out: Ratio CC50/IC50; in short: as §2
Plasmodium falciparum [10] = test: Antiplasmodial activity against chloroquine resistant ring-stage Plasmodium falciparum INDO infected in human erythrocytes assessed as inhibition of parasite growth incubated for 12 hrs; assay type: functional, organism-based; conditions: Erythrocyte
In short: (§3)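 PfINDO cultures were staged at 0–6 h (rings), 18–22 h (trophozoites), 30–34 h (early schizonts) and 40–44 h (late schizonts) post-invasion. Each was exposed to varying concentrations for 12 h, washed free of compound by centrifugation, and grown 48 h in drug-free medium. IC50 came from growth curves, with untreated culture as 100% and chloroquine-treated culture as 0% growth.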

Plasmodium falciparum [11] = test: Antimalarial activity against chloroquine resistant early schizont Plasmodium falciparum INDO infected in human erythrocytes assessed as inhibition of parasite growth incubated for 12 hrs; assay type: functional, organism-based; conditions: Erythrocyte; in short: as §3
Plasmodium falciparum [12] = test: Antimalarial activity against chloroquine resistant trophozoites-stage Plasmodium falciparum INDO infected in human erythrocytes assessed as inhibition of parasite growth incubated for 12 hrs; assay type: functional, organism-based; conditions: Erythrocyte; in short: as §3
Plasmodium falciparum [13] = test: Antimalarial activity against chloroquine resistant late schizont Plasmodium falciparum INDO infected in human erythrocytes assessed as inhibition of parasite growth incubated for 12 hrs; assay type: functional, organism-based; conditions: Erythrocyte; in short: as §3
Plasmodium berghei = test: Antimalarial activity against Plasmodium berghei ANKA infected in mouse model of malaria assessed as reduction in parasite infection by measuring median survival at 100 mg/kg, po; assay type: functional

SMILES	IC50 (Plasmodium falciparum [1]) [µM]	inhibition at 100 µM (Plasmodium falciparum [2]) [%]	Ratio IC50 [3]	CC50 at 24 h [4] [µM]	CC50 at 24 h [5] [µM]	selectivity ratio [6]	IC50 (Plasmodium falciparum [7]) [µM]	inhibition at 100 µM (Plasmodium falciparum [8]) [%]	selectivity ratio [9]	IC50 (Plasmodium falciparum [10]) [µM]	IC50 (Plasmodium falciparum [11]) [µM]	IC50 (Plasmodium falciparum [12]) [µM]	IC50 (Plasmodium falciparum [13]) [µM]	Survival (Plasmodium berghei) [days]
CC(C)c1ccc(-c2nnn(CCCN3CCN(c4ccnc5cc(Cl)ccc45)CC3)n2)cc1	8.37	> 50	2.69	> 400	> 400	> 47.8	3.12	> 50	47.8	–	–	–	–	–
Fc1cccc(-c2nnn(CCCN3CCN(c4ccnc5cc(Cl)ccc45)CC3)n2)c1	14.2	> 50	0.62	> 400	> 400	> 28.1	22.9	> 50	28.1	–	–	–	–	–
O=[N+]([O-])c1cccc(-c2nnn(CCCN3CCN(c4ccnc5cc(Cl)ccc45)CC3)n2)c1	16.2	> 50	1.76	72	> 400	4.45	9.17	> 50	24.7	–	–	–	–	–
Clc1ccc2c(N3CCN(CCCn4nnc(-c5cccc(Br)c5)n4)CC3)ccnc2c1	7.05	> 50	1.83	> 400	> 400	> 56.8	3.84	> 50	56.8	8.67	8.24	7.31	4.62	–
O=C(Cn1nnc(-c2ccc([N+](=O)[O-])cc2)n1)N1CCN(c2ccnc3cc(Cl)ccc23)CC1	2.24	> 50	1.36	> 400	> 400	> 179	1.65	> 50	179	10.3	5.46	4.72	6.29	–
Clc1cccc(-c2nnn(CCCN3CCN(c4ccnc5cc(Cl)ccc45)CC3)n2)c1	19.9	> 50	1.87	> 400	> 400	> 20.1	10.7	> 50	20.1	–	–	–	–	–
COc1cccc(-c2nnn(CCCN3CCN(c4ccnc5cc(Cl)ccc45)CC3)n2)c1	7.66	> 50	0.77	> 400	342	> 52.2	9.9	> 50	44.6	–	–	–	–	–
COc1ccc(-c2nnn(CCCN3CCN(c4ccnc5cc(Cl)ccc45)CC3)n2)cc1OC	5.97	> 50	1.23	129	> 400	21.7	4.84	> 50	67	–	–	–	–	–
O=C(Cn1nnc(-c2ccc(Br)cc2)n1)N1CCN(c2ccnc3cc(Cl)ccc23)CC1	11.2	> 50	0.64	> 400	> 400	> 35.6	17.5	> 50	35.6	–	–	–	–	–
O=C(Cn1nnc(-c2cccc(Cl)c2)n1)N1CCN(c2ccnc3cc(Cl)ccc23)CC1	5.91	> 50	0.47	> 400	> 400	> 67.7	12.6	> 50	67.7	19.6	15.9	5.39	24.8	–
O=C(Cn1nnc(-c2cccc(Br)c2)n1)N1CCN(c2ccnc3cc(Cl)ccc23)CC1	8.99	> 50	0.86	> 400	> 400	> 44.5	10.5	> 50	44.5	–	–	–	–	–
O=C(Cn1nnc(-c2cccc(F)c2)n1)N1CCN(c2ccnc3cc(Cl)ccc23)CC1	8.46	> 50	1.04	> 400	> 400	> 47.3	8.14	> 50	47.3	–	–	–	–	–
O=C(Cn1nnc(-c2ccc(F)cc2)n1)N1CCN(c2ccnc3cc(Cl)ccc23)CC1	12.4	> 50	0.8	24.2	> 400	1.95	15.6	> 50	32.2	–	–	–	–	–
Fc1ccc(-c2nnn(CCCN3CCN(c4ccnc5cc(Cl)ccc45)CC3)n2)cc1	4.04	> 50	1.96	> 400	> 400	> 99	2.07	> 50	99	1.72	1.68	2.8	1.85	–
Clc1ccc(-c2nnn(CCCN3CCN(c4ccnc5cc(Cl)ccc45)CC3)n2)cc1	2.87	> 50	2.58	> 400	> 400	> 139	1.11	> 50	139	4.07	3.93	12.2	7.64	–
CC(C)c1ccc(-c2nnn(CC(=O)N3CCN(c4ccnc5cc(Cl)ccc45)CC3)n2)cc1	6.66	> 50	0.42	> 400	> 400	> 60.1	15.9	> 50	60.1	18.5	21.5	24.9	26.7	–
O=C(Cn1nnc(-c2ccc(Cl)cc2)n1)N1CCN(c2ccnc3cc(Cl)ccc23)CC1	14	> 50	0.43	> 400	> 400	> 28.7	32.1	> 50	28.7	–	–	–	–	–
CCN(CC)CCCC(C)Nc1ccnc2cc(Cl)ccc12 (configuration not stated) [CHLOROQUINE]	–	–	–	–	–	–	–	–	–	–	–	–	–	28
Cc1ccc(-c2nnn(CCCN3CCN(c4ccnc5cc(Cl)ccc45)CC3)n2)cc1	6.35	> 50	0.79	310	> 400	48.8	8	> 50	63	–	–	–	–	–

From ChEMBL document CHEMBL5335820, “Novel quinolinepiperazinyl-aryltetrazoles targeting the blood stage of Plasmodium falciparum” (RSC Med Chem, 2024)
